{"data": "Experimental data collected from several papers", "matrix": "plasma", "note": "Protocols differ between the studies behind these lines."}
{"Structure (SMILES)": "Cc1ccc(C(=O)N(CCCN)[C@@H](c2oc3cc(Cl)ccc3c(=O)c2Cc2ccccc2)C(C)C)cc1", "system": "human", "conditions": "intravenous, 6 mg/m², single dose, patients, infusion", "Cmax": "817 ng/mL"}
{"Structure (SMILES)": "CC(C)(Sc1ccncc1-c1ccc(C#N)c2ccccc12)C(=O)O", "system": "male human", "conditions": "oral, 20 mg, single dose, fasted, healthy volunteers", "Cmax": "384 ng/mL"}
{"Structure (SMILES)": "COCCOc1cnc2ccn([C@H](C)c3nnc4c(F)cc(-c5cnn(C)c5)cn34)c(=O)c2c1", "system": "human", "conditions": "oral, 400 mg, multiple doses, once daily, patients", "Cmax": "5140 ng/mL"}
{"Structure (SMILES)": "COc1cc(C(=O)NC2CCN(C)CC2)c(F)cc1Nc1ncc(C(F)(F)F)c(Oc2cccc3c2C(=O)N(C)C3)n1", "system": "human", "conditions": "oral, 300 mg, multiple doses, once daily, steady state, patients", "Cmax": "5060 nM"}
{"Structure (SMILES)": "CCc1nc2c(C)cc(N3CCN(CC(=O)N4CC(O)C4)CC3)cn2c1N(C)c1nc(-c2ccc(F)cc2)c(C#N)s1", "system": "human", "conditions": "oral, 1000 mg, single dose, fed, healthy volunteers", "Cmax": "11800 ng/mL"}
{"Structure (SMILES)": "Cn1cc(-c2ccc(S(=O)(=O)[C@@H]3C[C@@H](C(=O)NC4(C#N)CC4)N(C(=O)C4(C(F)(F)F)CC4)C3)c(C(F)(F)F)c2)cn1", "system": "human", "conditions": "oral, 300 mg, single dose, fasted, healthy volunteers", "Cmax": "1070 ng/mL"}
{"Structure (SMILES)": "CO[C@H]1CC[C@H](N2C(=O)CNc3ncc(-c4ccc(C(C)(C)O)nc4)nc32)CC1", "system": "human", "conditions": "oral, 45 mg, multiple doses, patients", "Cmax": "417 ng/mL"}
{"Structure (SMILES)": "CCn1c(=O)c(-c2cc(NC(=O)Nc3ccccc3)c(F)cc2Br)cc2cnc(NC)cc21", "system": "human", "conditions": "oral, 100 mg, single dose, patients", "Cmax": "500 ng/mL"}
{"Structure (SMILES)": "CC(C)(O)c1ccccc1-c1ccc2[nH]c(/C=C/c3ccc(C(F)(F)F)cc3)nc2c1", "system": "male human", "conditions": "oral, 30 mg, single dose, fasted, healthy volunteers", "Cmax": "91.8 ng/mL"}
{"Structure (SMILES)": "Cn1c(=O)oc2ccc(-c3ccc(C[C@@H](C#N)NC(=O)[C@@H]4CNCCCO4)cc3)cc21", "system": "male human", "conditions": "oral, 15 mg, single dose, healthy volunteers", "Cmax": "202 nM"}
{"Structure (SMILES)": "COc1ccc([C@@H]2CN(C(=O)[C@@H](O)CO)C[C@@]2(C)[C@@H](C)O)cc1OC1CN(c2ccc(C)cn2)C1", "system": "human", "conditions": "oral, 40 mg, single dose, healthy volunteers", "Cmax": "799 ng/mL"}
{"Structure (SMILES)": "C[C@@]1(c2cc(NC(=O)c3ccc(C#N)cn3)ccc2F)C=CSC(N)=N1", "system": "human", "conditions": "oral, 10 mg, single dose", "Cmax": "83.9 ng/mL"}
{"Structure (SMILES)": "CC(C)n1cc(C#N)c2cc(-n3cc(C(=O)O)cn3)ccc21", "system": "human", "conditions": "oral, 25 mg, single dose, fasted, healthy volunteers", "Cmax": "978 ng/mL"}
